≈ marks a conversion by molar mass, not a printed value.
Assays:
Format in all cases: functional
Escherichia coli [1] = assay: Antibacterial activity against Escherichia coli ATCC 25922 at MIC after 3 to 4 days by agar well diffusion method
Aspergillus flavus [2] = assay: Antifungal activity against Aspergillus flavus NCIM 524 by serial plate dilution method
Staphylococcus aureus [3] = assay: Antibacterial activity against Staphylococcus aureus ATCC 25923 after 16 to 18 hrs by serial plate dilution method
Summary of the method: (§1)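 Drug serially diluted in Mueller–Hinton broth in tubes, adjusted to pH 5.0 with phosphate buffer. Inoculated with standardized bacterial suspension and incubated 16–18 h at 37 °C. MIC taken as lowest concentration with no visible growth.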

Pseudomonas aeruginosa [4] = assay: Antibacterial activity against Pseudomonas aeruginosa ATCC 27853 after 16 to 18 hrs by serial plate dilution method; summary of the method: as §1
Klebsiella pneumoniae [5] = assay: Antibacterial activity against recultured Klebsiella pneumoniae at MIC after 3 to 4 days by agar well diffusion method
Klebsiella pneumoniae [6] = assay: Antibacterial activity against recultured Klebsiella pneumoniae after 16 to 18 hrs by serial plate dilution method; summary of the method: as §1
Talaromyces marneffei [7] = assay: Antifungal activity against recultured Penicillium marneffei by serial plate dilution method
Escherichia coli [8] = assay: Antibacterial activity against Escherichia coli ATCC 25922 after 16 to 18 hrs by serial plate dilution method; summary of the method: as §1
Aspergillus flavus [9] = assay: Antifungal activity against Aspergillus flavus NCIM 524 at MIC after 3 to 4 days by agar well diffusion method
Summary of the method: (§2)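 Sabouraud agar (peptone, D-glucose, agar; pH 5.7) seeded with spore suspension made by transferring a loopful of fungus to 3 mL normal saline. Excess decanted, plates dried 1 h at 37 °C. Compounds in DMSO at MIC added to punched wells; DMSO control. Triplicate plates kept 3–4 days at 37 °C.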

Aspergillus fumigatus [10] = assay: Antifungal activity against Aspergillus fumigatus NCIM 902 at MIC after 3 to 4 days by agar well diffusion method; summary of the method: as §2
[11] = tested on: Trichophyton mentagrophytes; assay: Antifungal activity against recultured Trichophyton mentagrophytes at MIC after 3 to 4 days by agar well diffusion method; summary of the method: as §2
Staphylococcus aureus [12] = assay: Antibacterial activity against Staphylococcus aureus ATCC 25923 at MIC after 3 to 4 days by agar well diffusion method
Aspergillus fumigatus [13] = assay: Antifungal activity against Aspergillus fumigatus NCIM 902 by serial plate dilution method
Pseudomonas aeruginosa [14] = assay: Antibacterial activity against Pseudomonas aeruginosa ATCC 27853 at MIC after 3 to 4 days by agar well diffusion method
Talaromyces marneffei [15] = assay: Antifungal activity against recultured Penicillium marneffei at MIC after 3 to 4 days by agar well diffusion method; summary of the method: as §2
[16] = tested on: Trichophyton mentagrophytes; assay: Antifungal activity against recultured Trichophyton mentagrophytes by serial plate dilution method

Structure (SMILES) | inhibition zone (IZ) (Escherichia coli [1]) | MIC (Aspergillus flavus [2]) | MIC (Staphylococcus aureus [3]) | MIC (Pseudomonas aeruginosa [4]) | inhibition zone (IZ) (Klebsiella pneumoniae [5]) | MIC (Klebsiella pneumoniae [6]) | MIC (Talaromyces marneffei [7]) | MIC (Escherichia coli [8]) | inhibition zone (IZ) (Aspergillus flavus [9]) | inhibition zone (IZ) (Aspergillus fumigatus [10]) | inhibition zone (IZ) [11] | inhibition zone (IZ) (Staphylococcus aureus [12]) | MIC (Aspergillus fumigatus [13]) | inhibition zone (IZ) (Pseudomonas aeruginosa [14]) | inhibition zone (IZ) (Talaromyces marneffei [15]) | MIC [16]
CC(C)N1CCN(c2c(-c3nnc(S)n3-c3ccccc3)cnc3c(C(F)(F)F)cccc23)CC1 | 20 mm | 50 µg/mL (≈ 100 µM) | 50 µg/mL (≈ 100 µM) | 50 µg/mL (≈ 100 µM) | <10 mm | 50 µg/mL (≈ 100 µM) | 50 µg/mL (≈ 100 µM) | 6.25 µg/mL (≈ 12.5 µM) | <10 mm | <10 mm | <10 mm | <10 mm | 50 µg/mL (≈ 100 µM) | <10 mm | <10 mm | 50 µg/mL (≈ 100 µM)
COCCn1c(S)nnc1-c1cnc2c(C(F)(F)F)cccc2c1O | 20 mm | 6.25 µg/mL (≈ 16.9 µM) | 6.25 µg/mL (≈ 16.9 µM) | 6.25 µg/mL (≈ 16.9 µM) | 16 mm | 6.25 µg/mL (≈ 16.9 µM) | 6.25 µg/mL (≈ 16.9 µM) | 6.25 µg/mL (≈ 16.9 µM) | 16 mm | 16 mm | 20 mm | 16 mm | 6.25 µg/mL (≈ 16.9 µM) | 16 mm | 16 mm | 6.25 µg/mL (≈ 16.9 µM)
COCCn1c(S)nnc1-c1cnc2c(C(F)(F)F)cccc2c1N1CCOCC1 | 20 mm | 6.25 µg/mL (≈ 14.2 µM) | 6.25 µg/mL (≈ 14.2 µM) | 6.25 µg/mL (≈ 14.2 µM) | 16 mm | 6.25 µg/mL (≈ 14.2 µM) | 6.25 µg/mL (≈ 14.2 µM) | 6.25 µg/mL (≈ 14.2 µM) | 16 mm | 16 mm | 20 mm | 16 mm | 6.25 µg/mL (≈ 14.2 µM) | 16 mm | 16 mm | 6.25 µg/mL (≈ 14.2 µM)
OCCCC1CCN(c2c(-c3nnc(S)n3Cc3ccccc3)cnc3c(C(F)(F)F)cccc23)CC1 | 16 mm | 12.5 µg/mL (≈ 23.7 µM) | 12.5 µg/mL (≈ 23.7 µM) | 12.5 µg/mL (≈ 23.7 µM) | 12 mm | 12.5 µg/mL (≈ 23.7 µM) | 12.5 µg/mL (≈ 23.7 µM) | 12.5 µg/mL (≈ 23.7 µM) | 10 mm | 10 mm | 16 mm | 10 mm | 12.5 µg/mL (≈ 23.7 µM) | 10 mm | 10 mm | 12.5 µg/mL (≈ 23.7 µM)
COCCn1c(S)nnc1-c1cnc2c(C(F)(F)F)cccc2c1N1CC(C)OC(C)C1 (stereo unspecified) | 20 mm | 6.25 µg/mL (≈ 13.4 µM) | 6.25 µg/mL (≈ 13.4 µM) | 6.25 µg/mL (≈ 13.4 µM) | 16 mm | 6.25 µg/mL (≈ 13.4 µM) | 6.25 µg/mL (≈ 13.4 µM) | 6.25 µg/mL (≈ 13.4 µM) | 16 mm | 16 mm | 20 mm | 16 mm | 6.25 µg/mL (≈ 13.4 µM) | 16 mm | 16 mm | 6.25 µg/mL (≈ 13.4 µM)
FC(F)(F)c1cccc2c(N3CCOCC3)c(-c3nnc(S)n3Cc3ccccc3)cnc12 | 16 mm | 12.5 µg/mL (≈ 26.5 µM) | 6.25 µg/mL (≈ 13.3 µM) | 50 µg/mL (≈ 106 µM) | <10 mm | 50 µg/mL (≈ 106 µM) | 12.5 µg/mL (≈ 26.5 µM) | 12.5 µg/mL (≈ 26.5 µM) | 10 mm | 10 mm | 16 mm | 16 mm | 12.5 µg/mL (≈ 26.5 µM) | <10 mm | 10 mm | 12.5 µg/mL (≈ 26.5 µM)
O=C(O)c1cn(C2CC2)c2cc(N3CCNCC3)c(F)cc2c1=O [CIPROFLOXACIN] | 30 mm |  |  |  | 23 mm | 6.25 µg/mL (≈ 18.9 µM) |  |  |  |  |  | 22 mm |  | 25 mm |  | 

Reference: ChEMBL document CHEMBL1155347, “Synthesis and antimicrobial activities of novel quinoline derivatives carrying 1,2,4-triazole moiety” (2009)
